# Compound activity from PubChem.
# GalR3 antag – GalR3 antagonists in HEK293 cells, primary screen, cell-based, fluorescence readout. Galanin receptor type 3 (Homo sapiens), O60755. HEK293 GalR3-CNG cAMP membrane potential fluorescence; galR3 body fused to GalR1 C-terminus. inhibition, % at 3 µM. 0.44% of 360,000 active. AID 651719, 2012;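 active means inhibition above the screen-wide average plus 3 SD, cut at about 13% in these data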;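 further: forskolin and galanin both at EC90 stimulate the cells; cAMP rise reported by CNG channel membrane potential dye signal; 0% = forskolin plus galanin with DMSO and 100% = forskolin alone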
# Target sequence (O60755 1-299 limits assumed): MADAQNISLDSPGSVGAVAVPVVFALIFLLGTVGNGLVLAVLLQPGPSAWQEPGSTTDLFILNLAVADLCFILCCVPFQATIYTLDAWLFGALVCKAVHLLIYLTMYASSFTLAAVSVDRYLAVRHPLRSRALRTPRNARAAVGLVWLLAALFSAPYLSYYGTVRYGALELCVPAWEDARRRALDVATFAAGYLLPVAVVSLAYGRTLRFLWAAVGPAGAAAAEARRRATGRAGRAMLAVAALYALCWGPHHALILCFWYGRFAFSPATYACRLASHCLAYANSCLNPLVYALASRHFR
# OX1R antag-1 – OX1R (HCRTR1) antagonists, primary screen, fluorescence, CHO/OX1R cells, Fluo-8 calcium, orexin A. Fluo-8 calcium fluorescence. inhibition, % at 5 µM. 0.43% of 330,000 active. AID 434989, 2010;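 active means inhibition above its plate's threshold, mean inhibition of all tested compounds on the plate plus 3 SD, cut at about 37% in these data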;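 further: 0% = orexin A challenge wells and 100% = SB-334867-A antagonist wells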
# GPR7 antagonist – GPR7 receptor antagonists, primary screen, cell-based, fluorescence, single concentration; Neuropeptides B/W receptor type 1 (Homo sapiens), P48145; GPR7-expressing cells, fluorescence antagonist assay; inhibition, % at 4.4 µM; 1.1% of 290,000 active; AID 1861, 2009; in the data active means inhibition above about 16%, passing the limit was not always enough;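 further: cells stimulated with the agonist NPW; 0% = agonist with vehicle and 100% = vehicle without agonist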
# Target sequence (P48145 whole entry, looked up): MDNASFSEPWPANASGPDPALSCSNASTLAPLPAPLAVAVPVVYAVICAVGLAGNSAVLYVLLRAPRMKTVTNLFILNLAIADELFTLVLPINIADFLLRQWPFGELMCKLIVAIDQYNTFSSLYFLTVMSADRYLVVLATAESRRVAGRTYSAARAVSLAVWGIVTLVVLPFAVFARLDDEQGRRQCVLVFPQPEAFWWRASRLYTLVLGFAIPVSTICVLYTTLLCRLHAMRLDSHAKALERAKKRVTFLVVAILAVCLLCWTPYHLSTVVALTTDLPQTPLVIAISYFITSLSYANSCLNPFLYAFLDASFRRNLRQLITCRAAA
# CHO parental Ca – ATP-evoked calcium signal inhibitors, parental CHO, primary screen, counter-screen for OX1R antagonist project, cell-based, fluorescence, Fluo-8 calcium dye | parental CHO-K1, ATP-induced calcium, Fluo-8 fluorescence | inhibition, % at 5.6 µM | 0.63% of 330,000 active | AID 463079, 2010;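 active means inhibition above that plate's mean sample inhibition plus 3 SD, cut at about 26% in these data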;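 further: 0% = ATP-challenged DMSO wells and 100% = DMSO wells without ATP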
#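 test system = CHO parental line | reagent = ATP stimulus | measured by = intracellular calcium via Fluo-8 no-wash fluorescent dye | control set = ATP and no-ATP DMSO wells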
# OX1R antag-2 – antagonists of human orexin 1 receptor (OX1R); Orexin/Hypocretin receptor type 1 (Homo sapiens), O43613; OX1R-expressing cells, FRET antagonist read-out; inhibition, % at 6.6 µM; 1.8% of 330,000 active; AID 485270, 2010; in the data active means inhibition mostly above about 38%, no sharp cut-off; inactive means mostly below about 40%;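 further: 0% = agonist challenge alone and 100% = reference antagonist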
# The depositor's hits bear a star; . = not tested or not shown. An excerpt weighted towards active compounds, which were near 3.1% of everything screened.
SMILES,GalR3 antag,OX1R antag-1,GPR7 antagonist,CHO parental Ca,OX1R antag-2
COC(=O)N1C[C@H](OCc2cn(-c3ccc(OC)cc3)nn2)[C@H]2C[C@@H]1c1ccccc1O2,-8,.,.,.,.
CCCCNc1c(-c2cc3ccccc3o2)nc2nc(C)cc(C)n12,-7,.,.,.,.
O=C(Nc1ccccc1)OC[C@@H]1CSCCS(=O)(=O)N1,-6,.,.,.,.
CCCN(C(=O)c1cn(CCC)c2ccccc12)c1ccc(Oc2cccnc2)cc1,-4,.,.,.,.
CCCN(CC1CC1)C(=S)Nc1ccc(Oc2ccccc2)cc1,-6,-13,0,-10,5
O=C(N/N=C/c1cccc(C(F)(F)F)c1)c1cc2c(s1)-c1ccccc1CC2,0,-4,-13,5,12
O=C(O)c1cccc(Nc2ccncc2[N+](=O)[O-])c1,-8,-18,-5,3,38*
O=c1cc(-c2cccnc2)oc2c1ccc1ccccc12,0,-12,-12,-3,36*
CC1=NN(c2ccccc2)C(=O)/C1=C\c1c(C)[nH]n(-c2ccccc2)c1=O,-1,-3,-7,-4,5
CC(C)c1ccc(CC(=O)N2CCC2(C)C(=O)NCc2cccc3ccccc23)cc1 (stereo not drawn),-2,.,.,.,.
Cc1csc(=O)n1CC(=O)OCc1cccc2ccccc12,0,2,8,-23,46*
COc1cccc(C(=O)N[C@H](C(=O)N2CCC[C@H]2C(=O)NCCc2ccccc2Cl)c2ccccc2)c1,-5,.,.,.,.
O=C(c1ccc(Cl)cc1)c1ccc(Oc2cc(NN3CCCCC3)c([N+](=O)[O-])cc2[N+](=O)[O-])cc1,-7,-18,-12,-16,19
CCN(CC)S(=O)(=O)c1ccc(Cl)c(NC(=S)NC(=O)C2CCCC2)c1,0,67*,.,44*,9
COc1ccccc1CCNC(=O)C(=O)NCCC1CCCCN1S(=O)(=O)c1ccccc1 (stereo not drawn),-6,-2,.,-31,60*
O=C(NN1C(=O)/C(=C/c2cc([N+](=O)[O-])ccc2O)SC1=S)c1ccccc1O,.,-9,.,-4,14
COC(=O)N(C)C[C@@H]1OCc2cnnn2CCCC(=O)N([C@H](C)CO)C[C@@H]1C,-5,.,.,.,.
COc1ccc(CCNC(=O)c2ccccc2C(=O)NCCc2ccc(OC)c(OC)c2)cc1OC,-5,-4,.,-12,50*
CSc1c(N(C)C)c(=O)c1=S,-8,.,.,.,.
CN(c1ccccc1)S(=O)(=O)c1ccc(NC(=O)c2ccccc2)cc1,-4,-3,5,-7,8
Cc1ccc(OCCSc2nc3ccccc3n2CCC(=O)O)cc1,-8,12,-5,-10,49*
O=C(Cc1ccccc1)NCC(=O)N/N=C/c1ccc([N+](=O)[O-])s1,-9,-17,-8,-1,52*
COCC#Cc1cnc2c(c1)C(=O)N([C@@H](C)CO)C[C@H](C)[C@H](CN(C)C(=O)c1ccc3c(c1)OCO3)O2,-2,.,.,.,.
O=C(Nc1cccc(-c2cn3ccccc3n2)c1)c1ccccc1,-4,-14,-7,-20,53*
CN(C)c1nc(N)nc(-c2nc3ccccc3s2)n1,-5,-12,-7,-28,58*
SMILES,GalR3 antag,OX1R antag-1,GPR7 antagonist,CHO parental Ca,OX1R antag-2
COc1ccc(CN(C(=O)CSc2nnc(-c3c[nH]c4ccccc34)o2)c2ccc(F)cc2)cc1OC,-5,34,6,35*,81*
COC(=O)c1ccc(N2C(c3cccc(OC)c3)=Cc3ccc(F)cc3C2c2c(C)[nH]c3ccccc23)cc1 (stereo not drawn),-7,.,.,.,.
COC(=O)C1=C(C)N(Cc2ccc(C(F)(F)F)cc2)C(=NCc2ccc(C(F)(F)F)cc2)NC1c1ccc(F)cc1 (stereo not drawn),-7,.,.,.,.
COc1ccc(-c2ccc(/C=C3/C(=N)N4C=CSC4=NC3=O)o2)c([N+](=O)[O-])c1,5,13,-17,-3,64*
CC(C)CC(c1nnnn1C(C)(C)C)N1CCN(C2CCCC2)CC1 (stereo not drawn),-6,-17,18*,-10,6
NC(=O)c1ncn2c(=O)n(CCCl)nnc12,1,.,.,.,.
CC1=NNC(=O)/C1=C\c1cn(-c2ccccc2)nc1-c1ccc(Cl)cc1,21*,53*,10,37*,5
O=[N+]([O-])c1cnn2cc(Br)cnc12,0,-14,1,2,74*
CC(=O)Nc1cccc(NC(=O)CSc2nnnn2-c2ccc3c(c2)OCO3)c1,.,.,-4,.,.
COc1ccccc1Nc1ccncc1[N+](=O)[O-],-3,6,7,-7,38
O=C(CN(c1cccc(C(F)(F)F)c1)S(=O)(=O)c1ccc(Cl)c([N+](=O)[O-])c1)NCc1ccccc1,-9,22,41*,17,20
COc1ccc(NC(=O)CNC(=O)c2ccc([N+](=O)[O-])cc2)cc1,7,-7,-10,-1,28
N=C1C=CC(=C(c2ccc(N)cc2)c2ccc(N)cc2)C=C1,-6,.,.,.,.
Cc1onc(-c2c(Cl)cccc2Cl)c1C(=O)N1CCc2ccccc21,-5,21,9,-17,40*
Cc1ccc2nc3c(cc(C(=O)NCCN4CCOCC4)c(=N)n3CCCN3CCOCC3)c(=O)n2c1,.,4,-11,-2,71*
O=C(NNS(=O)(=O)c1cc(Cl)cc(Cl)c1)c1sccc1-n1cccc1,-6,0,-10,-25,69*
COc1ccc(C(=O)C(CCC(CNC(C)(C)C)C(=O)c2ccc(OC)cc2)CNC(C)(C)C)cc1 (stereo not drawn),0,-2,79*,8,7
Cc1cc(OCc2cc(C(=O)N3CCC(Oc4cccnc4)CC3)no2)cc(C)c1Cl,-5,30,-4,56*,23
CC(C)c1ccc(NC(=O)[C@H](NC(=O)[C@@H]2Cc3ccccc3CN2)c2ccccc2)cc1,-2,-22,-8,-23,15
CN(C(=O)COc1ncnc2sccc12)c1ccccc1,6,-15,7,-4,20
CCN(CC)C(=O)C1=C(C)N(Cc2ccccc2)C(=O)C(CC(=O)NCCCN(C)C)C1 (stereo not drawn),-6,.,.,.,.
FC(F)(F)c1cc(-c2cccs2)nc2ncnn12,-4,-6,-15,4,62*
COc1ccc(OC)c(CCNC(=O)c2ccc3c(c2)N(Cc2ccccc2)CCS3)c1,-9,-25,15,-32,23
CC(=O)c1c(C)[nH]c(C(=O)OCc2ccc([N+](=O)[O-])cc2)c1C,-9,-28,-10,-14,17
N#Cc1cc(C(=O)c2cc(F)ccc2O)cn(-c2nccs2)c1=O,-1,28,-7,37*,0
Cc1ccccc1Nc1ncnc2c1cnn2C,-3,-18,-19,-2,6
